These results are taken from ChEMBL document CHEMBL1151764, “Search for inhibitors of bacterial and human protein kinases among derivatives of diazepines[1,4] annelated with maleimide and indole cycles” (J Med Chem, 2008).

Assay [1] has as its system Streptomyces coelicolor. Put plainly: Inhibition of Ca(2+)/Calmodulin-dependent aph8 phosphorylation in Streptomyces coelicolor cell lysate assessed as [32Pi] incorporation into aph8 at 500 nM by microplate scintillation counter relative to control. More on the design: scale not given: the % may be the effect or the level left. In a few lines:
(§1)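 Radiometric in vitro assay of actinobacterial protein kinases. Kinases incubated under standard conditions with [γ-³²P]ATP and aphVIII as substrate, with or without modulators or inhibitors. Read-out was incorporation of the γ-phosphoryl residue into aphVIII.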

Another assay deals with Insulin receptor (Homo sapiens, UniProt P06213). Kind of assay: Inhibition of human INSR.
Insulin receptor, sequence (P06213 28-758 limits assumed): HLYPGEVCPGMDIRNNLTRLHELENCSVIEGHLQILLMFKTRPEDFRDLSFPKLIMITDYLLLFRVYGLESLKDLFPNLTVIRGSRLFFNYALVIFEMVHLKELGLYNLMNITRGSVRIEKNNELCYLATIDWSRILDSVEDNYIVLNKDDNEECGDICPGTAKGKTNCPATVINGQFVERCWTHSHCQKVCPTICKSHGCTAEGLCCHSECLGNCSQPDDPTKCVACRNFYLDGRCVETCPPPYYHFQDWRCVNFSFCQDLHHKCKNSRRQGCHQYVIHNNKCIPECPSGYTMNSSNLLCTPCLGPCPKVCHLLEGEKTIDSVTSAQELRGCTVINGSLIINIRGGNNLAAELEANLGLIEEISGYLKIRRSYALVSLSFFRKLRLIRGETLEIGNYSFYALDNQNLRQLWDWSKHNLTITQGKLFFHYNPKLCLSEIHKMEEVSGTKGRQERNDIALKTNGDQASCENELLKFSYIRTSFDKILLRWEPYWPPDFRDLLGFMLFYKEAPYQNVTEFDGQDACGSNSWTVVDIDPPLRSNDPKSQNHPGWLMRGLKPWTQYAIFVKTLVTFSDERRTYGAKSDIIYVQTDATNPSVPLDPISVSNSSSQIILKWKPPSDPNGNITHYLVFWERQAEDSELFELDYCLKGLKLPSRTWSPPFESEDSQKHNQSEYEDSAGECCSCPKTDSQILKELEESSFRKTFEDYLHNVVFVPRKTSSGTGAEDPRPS
Insulin receptor, sequence (P06213 763-1382 limits assumed): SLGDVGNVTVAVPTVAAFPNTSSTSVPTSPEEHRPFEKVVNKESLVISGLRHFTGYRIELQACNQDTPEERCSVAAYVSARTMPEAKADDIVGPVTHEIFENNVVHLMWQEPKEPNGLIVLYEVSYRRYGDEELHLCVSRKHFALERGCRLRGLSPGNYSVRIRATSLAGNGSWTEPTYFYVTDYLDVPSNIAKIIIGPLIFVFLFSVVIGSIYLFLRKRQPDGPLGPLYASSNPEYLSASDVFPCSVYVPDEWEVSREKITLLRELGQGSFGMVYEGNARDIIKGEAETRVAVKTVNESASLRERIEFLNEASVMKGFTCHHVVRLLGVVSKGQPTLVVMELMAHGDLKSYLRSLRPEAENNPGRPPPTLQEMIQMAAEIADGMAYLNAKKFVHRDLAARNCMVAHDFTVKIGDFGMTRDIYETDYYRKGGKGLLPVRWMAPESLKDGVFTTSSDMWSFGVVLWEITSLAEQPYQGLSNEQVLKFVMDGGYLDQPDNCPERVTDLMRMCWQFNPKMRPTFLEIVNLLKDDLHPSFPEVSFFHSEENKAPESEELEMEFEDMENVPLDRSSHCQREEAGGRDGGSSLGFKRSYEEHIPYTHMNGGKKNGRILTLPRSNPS
Assay [2] has as its target Serine/threonine-protein kinase B-raf (Homo sapiens, UniProt P15056, V600E). Kind of assay: Inhibition of human B-RAF-V600E mutant.
Assay [3] addresses Hepatocyte growth factor receptor (Homo sapiens, UniProt P08581). Put plainly: Inhibition of human MET.
Assay [4] has as its target T1, Cyclin-dependent kinase 2 (Homo sapiens, UniProt P24941). Kind of assay: Inhibition of human CDK2/CycA.
In assay [5] the target is Cyclin-dependent kinase 4/cyclin D1 (Homo sapiens, UniProt P11802). Put plainly: Inhibition of human CDK4/CycD1. Type of assay: protein-complex assay.
Cyclin-dependent kinase 4/cyclin D1, sequence (P11802 whole entry): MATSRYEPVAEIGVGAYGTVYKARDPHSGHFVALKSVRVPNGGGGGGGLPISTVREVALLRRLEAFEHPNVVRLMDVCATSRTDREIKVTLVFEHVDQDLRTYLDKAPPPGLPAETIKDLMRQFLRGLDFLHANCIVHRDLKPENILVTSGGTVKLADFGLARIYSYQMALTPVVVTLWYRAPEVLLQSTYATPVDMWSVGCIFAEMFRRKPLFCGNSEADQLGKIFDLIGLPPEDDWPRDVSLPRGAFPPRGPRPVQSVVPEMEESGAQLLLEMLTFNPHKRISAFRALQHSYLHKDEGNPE
Cyclin-dependent kinase 4/cyclin D1, sequence (P24385 whole entry, further chain): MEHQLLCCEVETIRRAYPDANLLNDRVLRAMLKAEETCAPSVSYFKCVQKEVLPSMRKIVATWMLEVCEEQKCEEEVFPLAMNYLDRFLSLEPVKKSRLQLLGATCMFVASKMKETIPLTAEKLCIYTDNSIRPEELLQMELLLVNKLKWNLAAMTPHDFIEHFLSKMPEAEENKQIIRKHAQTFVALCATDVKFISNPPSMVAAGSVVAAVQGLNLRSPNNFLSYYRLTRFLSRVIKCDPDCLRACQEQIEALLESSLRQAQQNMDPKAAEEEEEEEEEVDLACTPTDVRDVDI
The test system of assay [6] is Streptomyces coelicolor. Kind of assay: Inhibition of aph8-induced kanamycin phosphorylation in Streptomyces coelicolor cell lysate assessed as [32Pi] incorporation into kanamycin at 10 uM by microplate scintillation counter relative to control. More on the design: scale not given: the % may be the effect or the level left.
In assay [7] the test system is Streptomyces lividans. Put plainly: Inhibition of aph8 positive Streptomyces lividans at 400 uM after 20 hrs by paper disk method. The note with it: read-out: IZ. Type of assay: functional. The method in brief:
(§2)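 Test culture was Streptomyces lividans carrying plasmid pSU23 with the aphVIII gene, whose kanamycin-inactivating activity depends on Ser/Thr kinase phosphorylation. Paper disks (7 mm) held kanamycin (5 µg/disk) plus test compound at subtoxic amounts, about half the minimal growth-inhibitory dose. Disks went on plates of log-phase cells at 28 °C for 20 h. Read-out was lysis zone diameter.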

Assay [8] concerns Streptomyces coelicolor. Put plainly: Inhibition of Ca(2+))/phosphatidylserine/diacylglycerol-dependent aph8 phosphorylation in Streptomyces coelicolor cell lysate assessed as [32Pi] incorporation into aph8 at 500 nM by microplate scintillation counter relative to control. Details: scale not given: the % may be the effect or the level left. The method in brief:
as §1

Assay [9] has as its system Streptomyces lividans. Put plainly: Inhibition of aph8 positive Streptomyces lividans at 50 uM after 20 hrs by paper disk method. Type of assay: functional. The note with it: read-out: IZ. In a few lines: as §2
Assay [10] relates to Streptomyces lividans. Put plainly: Inhibition of aph8 positive Streptomyces lividans at 25 uM after 20 hrs by paper disk method. Type of assay: functional. The note with it: read-out: IZ. In a few lines: as §2
Assay [11] deals with Streptomyces lividans. Put plainly: Inhibition of aph8 positive Streptomyces lividans at 200 uM after 20 hrs by paper disk method. Type of assay: functional. Particulars: read-out: IZ. In a few lines:
as §2

Assay [12] has as its system Streptomyces lividans. Kind of assay: Inhibition of aph8 positive Streptomyces lividans at 100 uM after 20 hrs by paper disk method. Type of assay: functional. Particulars: read-out: IZ. In a few lines:
as §2

Assay [13] concerns the target T1, Cyclin-dependent kinase 2. Put plainly: Inhibition of human CDK2/Cyc2.
Assay [14] has as its system Streptomyces coelicolor. Kind of assay: Inhibition of aph8 phosphorylation in Streptomyces coelicolor cell lysate assessed as [32Pi] incorporation into aph8 at 500 nM by microplate scintillation counter relative to control. More on the design: scale not given: the % may be the effect or the level left. In a few lines: as §1
A further assay addresses T2, Ephrin type-B receptor 4 (Homo sapiens, UniProt P54760).
T2 sequence (P54760 whole entry): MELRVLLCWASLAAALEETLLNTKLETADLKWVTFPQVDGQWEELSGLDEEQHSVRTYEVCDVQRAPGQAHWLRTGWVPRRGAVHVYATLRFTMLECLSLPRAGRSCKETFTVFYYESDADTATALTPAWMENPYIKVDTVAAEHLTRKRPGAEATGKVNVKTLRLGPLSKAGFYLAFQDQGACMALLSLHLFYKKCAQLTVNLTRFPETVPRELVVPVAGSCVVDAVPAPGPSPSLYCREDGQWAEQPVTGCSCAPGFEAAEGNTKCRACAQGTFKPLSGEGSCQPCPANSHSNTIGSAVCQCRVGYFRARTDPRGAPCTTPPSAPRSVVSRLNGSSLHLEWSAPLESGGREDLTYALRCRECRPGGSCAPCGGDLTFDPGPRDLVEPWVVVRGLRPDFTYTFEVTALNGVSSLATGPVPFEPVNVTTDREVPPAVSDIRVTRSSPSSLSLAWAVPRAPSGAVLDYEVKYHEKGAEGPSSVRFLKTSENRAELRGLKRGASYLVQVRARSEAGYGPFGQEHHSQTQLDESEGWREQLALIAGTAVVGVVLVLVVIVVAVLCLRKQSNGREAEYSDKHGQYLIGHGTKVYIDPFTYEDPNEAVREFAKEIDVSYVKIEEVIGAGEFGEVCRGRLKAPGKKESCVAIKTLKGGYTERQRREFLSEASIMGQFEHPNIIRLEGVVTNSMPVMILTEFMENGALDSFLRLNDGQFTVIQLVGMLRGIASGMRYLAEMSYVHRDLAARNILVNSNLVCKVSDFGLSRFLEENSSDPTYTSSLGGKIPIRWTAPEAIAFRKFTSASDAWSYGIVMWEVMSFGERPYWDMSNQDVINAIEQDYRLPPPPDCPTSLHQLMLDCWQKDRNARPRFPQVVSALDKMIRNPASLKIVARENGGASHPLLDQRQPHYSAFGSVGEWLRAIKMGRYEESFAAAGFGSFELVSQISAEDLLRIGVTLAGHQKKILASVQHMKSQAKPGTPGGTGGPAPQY
Kind of assay: Inhibition of human EPHB4.

Assay [15] addresses Platelet-derived growth factor receptor beta (Homo sapiens, UniProt P09619). Put plainly: Inhibition of human PDGFRbeta.
In assay [16] the target is T3, NUAK family SNF1-like kinase 1 (Homo sapiens, UniProt O60285).
T3 sequence (O60285 whole entry): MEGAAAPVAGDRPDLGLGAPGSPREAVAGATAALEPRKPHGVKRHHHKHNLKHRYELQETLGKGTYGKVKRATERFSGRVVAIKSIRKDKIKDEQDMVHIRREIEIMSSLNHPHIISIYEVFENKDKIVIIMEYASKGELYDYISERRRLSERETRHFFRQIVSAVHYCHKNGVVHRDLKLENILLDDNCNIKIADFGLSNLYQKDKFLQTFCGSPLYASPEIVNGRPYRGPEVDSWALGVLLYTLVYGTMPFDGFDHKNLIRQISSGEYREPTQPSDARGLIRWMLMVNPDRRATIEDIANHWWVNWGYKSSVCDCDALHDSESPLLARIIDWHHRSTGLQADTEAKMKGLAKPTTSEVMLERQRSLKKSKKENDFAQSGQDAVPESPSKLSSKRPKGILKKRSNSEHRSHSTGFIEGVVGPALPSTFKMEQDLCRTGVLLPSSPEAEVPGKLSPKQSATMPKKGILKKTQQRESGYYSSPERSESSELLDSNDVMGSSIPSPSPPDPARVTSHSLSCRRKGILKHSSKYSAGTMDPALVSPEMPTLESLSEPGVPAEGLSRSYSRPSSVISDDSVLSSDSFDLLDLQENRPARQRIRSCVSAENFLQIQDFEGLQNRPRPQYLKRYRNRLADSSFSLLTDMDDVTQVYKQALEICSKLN
Put plainly: Inhibition of human ARK5.

Assay [17] addresses Epidermal growth factor receptor (Homo sapiens, UniProt P00533). Kind of assay: Inhibition of human EGFR.

Hepatocyte growth factor receptor, sequence (P08581 whole entry): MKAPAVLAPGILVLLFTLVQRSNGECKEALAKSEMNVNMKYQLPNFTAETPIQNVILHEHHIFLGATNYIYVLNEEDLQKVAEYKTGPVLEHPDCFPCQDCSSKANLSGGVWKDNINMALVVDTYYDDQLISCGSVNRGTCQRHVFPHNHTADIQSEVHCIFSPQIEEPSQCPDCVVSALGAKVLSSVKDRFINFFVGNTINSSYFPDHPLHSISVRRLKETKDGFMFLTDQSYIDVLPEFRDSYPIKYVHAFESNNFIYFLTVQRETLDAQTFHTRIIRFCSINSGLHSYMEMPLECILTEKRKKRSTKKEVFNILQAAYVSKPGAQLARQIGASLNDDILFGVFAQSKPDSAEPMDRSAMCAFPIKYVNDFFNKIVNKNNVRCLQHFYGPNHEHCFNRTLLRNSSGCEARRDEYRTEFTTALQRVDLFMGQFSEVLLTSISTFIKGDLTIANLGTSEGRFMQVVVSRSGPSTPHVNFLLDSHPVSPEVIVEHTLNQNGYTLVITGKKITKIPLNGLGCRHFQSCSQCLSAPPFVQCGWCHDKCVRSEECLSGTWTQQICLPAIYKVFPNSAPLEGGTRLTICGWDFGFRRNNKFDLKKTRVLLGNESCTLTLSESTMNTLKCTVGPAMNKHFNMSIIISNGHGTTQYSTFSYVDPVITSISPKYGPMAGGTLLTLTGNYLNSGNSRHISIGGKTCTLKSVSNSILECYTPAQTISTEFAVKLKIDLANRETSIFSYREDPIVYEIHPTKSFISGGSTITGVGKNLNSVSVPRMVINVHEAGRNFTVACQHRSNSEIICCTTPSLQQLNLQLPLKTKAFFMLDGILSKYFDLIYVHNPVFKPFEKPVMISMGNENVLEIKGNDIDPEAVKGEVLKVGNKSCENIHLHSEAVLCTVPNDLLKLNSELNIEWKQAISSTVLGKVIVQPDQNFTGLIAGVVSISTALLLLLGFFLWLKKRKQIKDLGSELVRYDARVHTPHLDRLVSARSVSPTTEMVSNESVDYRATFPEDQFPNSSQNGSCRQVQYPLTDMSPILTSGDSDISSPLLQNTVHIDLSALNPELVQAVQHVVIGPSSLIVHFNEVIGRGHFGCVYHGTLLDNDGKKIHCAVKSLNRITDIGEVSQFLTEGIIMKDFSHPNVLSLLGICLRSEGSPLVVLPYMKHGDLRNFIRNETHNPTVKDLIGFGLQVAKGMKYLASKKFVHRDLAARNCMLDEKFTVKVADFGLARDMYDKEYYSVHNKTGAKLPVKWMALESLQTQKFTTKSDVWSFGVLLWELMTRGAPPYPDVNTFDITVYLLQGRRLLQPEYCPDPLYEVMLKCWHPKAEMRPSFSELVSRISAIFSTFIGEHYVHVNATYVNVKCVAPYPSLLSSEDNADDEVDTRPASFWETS
Serine/threonine-protein kinase B-raf, sequence (P15056 2-766 V600E limits assumed): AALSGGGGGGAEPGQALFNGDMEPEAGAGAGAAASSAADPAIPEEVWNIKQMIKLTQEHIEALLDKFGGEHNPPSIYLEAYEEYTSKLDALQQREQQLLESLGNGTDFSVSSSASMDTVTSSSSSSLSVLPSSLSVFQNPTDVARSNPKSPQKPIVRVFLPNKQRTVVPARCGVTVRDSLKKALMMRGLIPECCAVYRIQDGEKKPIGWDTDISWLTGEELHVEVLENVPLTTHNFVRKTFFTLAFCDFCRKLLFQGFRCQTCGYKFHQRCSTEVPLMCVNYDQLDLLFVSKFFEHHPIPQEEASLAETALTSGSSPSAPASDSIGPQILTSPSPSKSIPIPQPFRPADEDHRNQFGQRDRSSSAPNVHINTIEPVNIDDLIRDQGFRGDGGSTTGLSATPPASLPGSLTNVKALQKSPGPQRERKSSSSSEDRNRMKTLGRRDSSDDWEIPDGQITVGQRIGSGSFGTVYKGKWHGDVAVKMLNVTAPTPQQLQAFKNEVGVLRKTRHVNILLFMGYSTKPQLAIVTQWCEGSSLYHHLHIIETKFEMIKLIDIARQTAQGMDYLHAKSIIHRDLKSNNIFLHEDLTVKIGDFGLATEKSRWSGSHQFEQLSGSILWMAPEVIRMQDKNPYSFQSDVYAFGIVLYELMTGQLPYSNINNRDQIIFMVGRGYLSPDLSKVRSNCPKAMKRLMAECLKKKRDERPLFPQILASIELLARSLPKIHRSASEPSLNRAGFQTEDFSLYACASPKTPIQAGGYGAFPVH

On to `COc1ccc(S(=O)(=O)Nc2ccccc2CN(C)C/C=C/c2ccc(Cl)cc2)cc1`, for which the Activity with Streptomyces coelicolor [1] was 352%.

In the case of `CNC(=N)SCCCN1C(=O)C2=C(C1=O)n1ccc3cccc(c31)C1Cc3ccccc3N21` (stereo unspecified), the IC50 stood at 5.1 µM on Insulin receptor; 8 µM in assay [2]; 6.7 µM in assay [3]; 5.3 µM in assay [4]; 5.7 µM in assay [5].

On to `CCN(CC)Cc1cn2c3c(cccc13)C1Cc3ccccc3N1C1=C2C(=O)N(C)C1=O` (stereo unspecified), for which the Activity with Streptomyces coelicolor [6] amounted to 93%; in the assay on Streptomyces coelicolor [8] it was 94%. Moreover, in the assay with Streptomyces lividans [7], the zone of inhibition at 400 µM is 14 mm. The zone of inhibition at 50 µM in the assay on Streptomyces lividans [9] is 0 mm. The zone of inhibition at 25 µM in the assay on Streptomyces lividans [10] is 0 mm. Also, the zone of inhibition at 200 µM in the assay on Streptomyces lividans [11] amounted to 12 mm. Moreover, in the assay on Streptomyces lividans [12], the zone of inhibition at 100 µM was determined as 7.5 mm.

`N=C(N)SCCCN1C(=O)C2=C(C1=O)n1ccc3cccc(c31)C1Cc3ccccc3N21` (stereo unspecified) gave a half-inhibitory concentration (IC50) in assay [13] of 4.3 µM.

As to `O=C(O)CN(CCOCCOCCN(CC(=O)O)CC(=O)O)CC(=O)O`, the Activity in the assay on Streptomyces coelicolor [14] came out at 94%.

The molecule `O=C1C2=C(C(=O)N1CCCSC1=NCCN1)n1ccc3cccc(c31)C1Cc3ccccc3N21` (stereo unspecified) came in with an IC50 in assay [4] of 7.7 µM.

On to `C=CCNC(=N)SCCCN1C(=O)C2=C(C1=O)n1ccc3cccc(c31)C1Cc3ccccc3N21` (stereo unspecified), for which the IC50 in [5] is 6.9 µM.

As to `CNC(=N)SCCCn1c(=O)c2c(c1=O)n1c3ccccc3cc1c1cccc3ccn2c31`, the IC50 at Insulin receptor was determined as 6.3 µM; on Ephrin type-B receptor 4, 3.9 µM; in [15], 6.7 µM; in assay [2] it was 8.4 µM; in [3] it was 7.4 µM; in [16], 9.7 µM. Also, the IC50 in assay [4] amounted to 6.3 µM; in assay [17] it was 9.9 µM; in assay [5], 6.2 µM.
